Data as given in publication PMC2871064 (Cancer research, 2010).
Read-outs that look alike come from different tables or passages of the source.

Assays:
B16F10 xenografts = details: cited from earlier work
SK-MEL-3 xenografts = assay: Tissue distribution in mice bearing SK-MEL-3 xenografts; format: in vivo, NCr^nu/nu mice; details: SK-MEL-3 xenograft mice; for Tissue distribution: Blood: tail vein
In short: (§1)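 Male athymic NCr nu/nu mice received 0.25 mL of cells (8 × 10⁶/mL in 1:1 D-PBS-glucose-pyruvate/Matrigel) into the right hind flank. Tumours were used at 100–500 mm³ (~21 days). Tail-vein bolus of ~74 KBq tracer in 0.05 mL; n = 5 per time point. Mice were killed by CO₂ at 1, 4 and 24 h. Organs and tumour were weighed wet and gamma-counted; results are %ID/g, mean ± SD.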

[1] = Monte Carlo simulation of radiation dose to human eye substructures; details: human projection
[2] = Pharmacokinetics and gamma camera imaging in cynomolgus monkeys; format: in vivo
In short: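 Four cynomolgus monkeys (2 female, 2 male), Telazol-anaesthetised, received 185 MBq radiotracer iv without thyroid blockade. Serial anterior/posterior gamma-camera imaging was performed. Blood was drawn at 5, 30, 60, 120 and 360 min and at 24, 48 and 72 h. Urine was pooled over 0–6, 6–24, 24–48 and 48–72 h. Analysis was non-compartmental, with CL = dose/AUC and Vss = MRT × CL.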

SK-MEL-3 tumors = assay: Effect of [^131I]MIP-1145 on SK-MEL-3 tumor growth and survival; format: in vivo, athymic nude mice; details: multiple doses, 25 MBq or 2.5 GBq/m^2
A375 xenografts = assay: Tissue distribution in mice bearing A375 xenografts; format: in vivo, NCr^nu/nu mice; details: A375 xenograft mice, 1 hour
In short: as §1

[3] = both, cynomolgus monkey, blood, iv, 185 MBq

CCN(CC)CCNC(=O)c1cc(I)c(NC(=O)c2ccc(F)cc2)cc1OC [[^131I]MIP-1145, N-(2-diethylamino-ethyl)-4-(4-fluoro-benzamido)-5-iodo-2-methoxy-benzamide]
Tumor uptake (B16F10 xenografts; specific activity 55.5 GBq/mmol): 9.28 ± 2.24 %ID/g | Tumor uptake (B16F10 xenografts; specific activity 55.5 TBq/mmol): 10.17 ± 1.81 %ID/g | Tissue distribution: Adipose (SK-MEL-3 xenografts; 1 hour): 4.15 ± 2.89 %ID/g | Tissue distribution: Bone (SK-MEL-3 xenografts; 1 hour): 1.71 ± 0.28 %ID/g | Tissue distribution: Brain (SK-MEL-3 xenografts; 1 hour): 0.82 ± 0.06 %ID/g | Tissue distribution: Heart (SK-MEL-3 xenografts; 1 hour): 2.36 ± 0.18 %ID/g | Tissue distribution: Kidneys (SK-MEL-3 xenografts; 1 hour): 16.55 ± 0.52 %ID/g | Tissue distribution: Large Intestine (SK-MEL-3 xenografts; 1 hour): 2.93 ± 0.54 %ID/g | Tissue distribution: Liver (SK-MEL-3 xenografts; 1 hour): 7.94 ± 1.12 %ID/g | Tissue distribution: Lungs (SK-MEL-3 xenografts; 1 hour): 9.70 ± 1.28 %ID/g | Tissue distribution: Skeletal Muscle (SK-MEL-3 xenografts; 1 hour): 1.39 ± 0.16 %ID/g | Tissue distribution: Small Intestine (SK-MEL-3 xenografts; 1 hour): 15.19 ± 1.50 %ID/g | Tissue distribution: Spleen (SK-MEL-3 xenografts; 1 hour): 7.26 ± 1.18 %ID/g | Tissue distribution: Stomach (SK-MEL-3 xenografts; 1 hour): 12.85 ± 2.53 %ID/g | Tissue distribution: Testes (SK-MEL-3 xenografts; 1 hour): 1.51 ± 0.18 %ID/g | Tissue distribution: Tumor (SK-MEL-3 xenografts; 1 hour): 3.77 ± 1.68 %ID/g | Tissue distribution: Blood (SK-MEL-3 xenografts; 1 hour post-injection): 0.75 ± 0.12 %ID/g | Tissue distribution: Adipose (SK-MEL-3 xenografts; 4 hours): 1.03 ± 0.26 %ID/g | Tissue distribution: Bone (SK-MEL-3 xenografts; 4 hours): 0.95 ± 0.14 %ID/g | Tissue distribution: Brain (SK-MEL-3 xenografts; 4 hours): 0.19 ± 0.02 %ID/g | Tissue distribution: Heart (SK-MEL-3 xenografts; 4 hours): 1.32 ± 0.18 %ID/g | Tissue distribution: Kidneys (SK-MEL-3 xenografts; 4 hours): 13.12 ± 2.68 %ID/g | Tissue distribution: Large Intestine (SK-MEL-3 xenografts; 4 hours): 18.91 ± 3.84 %ID/g | Tissue distribution: Liver (SK-MEL-3 xenografts; 4 hours): 5.18 ± 0.59 %ID/g | Tissue distribution: Lungs (SK-MEL-3 xenografts; 4 hours): 6.87 ± 1.33 %ID/g | Tissue distribution: Skeletal Muscle (SK-MEL-3 xenografts; 4 hours): 0.73 ± 0.16 %ID/g | Tissue distribution: Small Intestine (SK-MEL-3 xenografts; 4 hours): 17.21 ± 2.05 %ID/g | Tissue distribution: Spleen (SK-MEL-3 xenografts; 4 hours): 3.75 ± 0.60 %ID/g | Tissue distribution: Stomach (SK-MEL-3 xenografts; 4 hours): 10.74 ± 2.52 %ID/g | Tissue distribution: Testes (SK-MEL-3 xenografts; 4 hours): 1.07 ± 0.09 %ID/g | Tissue distribution: Tumor (SK-MEL-3 xenografts; 4 hours): 8.82 ± 3.55 %ID/g | Tumor:blood ratio (SK-MEL-3 xenografts; 4 hours post-injection): 25.2 | Tissue distribution: Blood (SK-MEL-3 xenografts; 4 hours post-injection): 0.35 ± 0.04 %ID/g | Tissue distribution: Adipose (SK-MEL-3 xenografts; 24 hours): 0.09 ± 0.05 %ID/g | Tissue distribution: Bone (SK-MEL-3 xenografts; 24 hours): 0.09 ± 0.08 %ID/g | Tissue distribution: Brain (SK-MEL-3 xenografts; 24 hours): 0.01 ± 0.01 %ID/g | Tissue distribution: Heart (SK-MEL-3 xenografts; 24 hours): 0.04 ± 0.03 %ID/g | Tissue distribution: Kidneys (SK-MEL-3 xenografts; 24 hours): 0.51 ± 0.18 %ID/g | Tissue distribution: Large Intestine (SK-MEL-3 xenografts; 24 hours): 2.24 ± 0.67 %ID/g | Tissue distribution: Liver (SK-MEL-3 xenografts; 24 hours): 0.50 ± 0.07 %ID/g | Tissue distribution: Lungs (SK-MEL-3 xenografts; 24 hours): 0.29 ± 0.08 %ID/g | Tissue distribution: Skeletal Muscle (SK-MEL-3 xenografts; 24 hours): 0.03 ± 0.02 %ID/g | Tissue distribution: Small Intestine (SK-MEL-3 xenografts; 24 hours): 1.03 ± 0.24 %ID/g | Tissue distribution: Spleen (SK-MEL-3 xenografts; 24 hours): 0.12 ± 0.03 %ID/g | Tissue distribution: Stomach (SK-MEL-3 xenografts; 24 hours): 1.41 ± 0.53 %ID/g | Tissue distribution: Testes (SK-MEL-3 xenografts; 24 hours): 0.22 ± 0.02 %ID/g | Tissue distribution: Tumor (SK-MEL-3 xenografts; 24 hours): 5.91 ± 3.94 %ID/g | Tumor:blood ratio (SK-MEL-3 xenografts; 24 hours post-injection): 197 | Tissue distribution: Blood (SK-MEL-3 xenografts; 24 hours post-injection): 0.03 ± 0.00 %ID/g | Administered activity needed to reach the lens TD5/5 of 10 Gy for cataracts [1]: 7.7 GBq | Administered activity needed to reach the retina TD5/5 of 45 Gy for retinopathy [1]: 20.8 GBq | MRT [2, 3]: 47 ± 5 h | Vd [2, 3]: 19 ± 3 L | clearance [2, 3]: 6.67 mL/min | Injected dose recovered in the urine ([2]; cynomolgus monkeys, by 72 hours post-injection): 28% | Duration of response (SK-MEL-3 tumors): over 125 days | Tissue distribution: Adipose (A375 xenografts): 1.56 ± 0.23 %ID/g | Tissue distribution: Bone (A375 xenografts): 1.34 ± 0.12 %ID/g | Tissue distribution: Brain (A375 xenografts): 0.60 ± 0.17 %ID/g | Tissue distribution: Heart (A375 xenografts): 1.96 ± 0.33 %ID/g | Tissue distribution: Kidneys (A375 xenografts): 14.26 ± 2.73 %ID/g | Tissue distribution: Large Intestine (A375 xenografts): 2.69 ± 0.49 %ID/g | Tissue distribution: Liver (A375 xenografts): 6.79 ± 1.33 %ID/g | Tissue distribution: Lungs (A375 xenografts): 9.81 ± 0.88 %ID/g | Tissue distribution: Skeletal Muscle (A375 xenografts): 1.03 ± 0.09 %ID/g | Tissue distribution: Small Intestine (A375 xenografts): 9.19 ± 3.32 %ID/g | Tissue distribution: Spleen (A375 xenografts): 4.54 ± 1.34 %ID/g
